Results: ChEMBL document CHEMBL4020720, “Oxadiazole-substituted naphtho[2,3-b]thiophene-4,9-diones as potent inhibitors of keratinocyte hyperproliferation. Structure-activity relationships of the tricyclic quinone skeleton and the oxadiazole substituent” (Eur J Med Chem, 2017)

Assays:
HaCaT [1] = experiment: Antihyperproliferative activity against human HaCaT cells after 48 hrs by MTT assay; type: functional, cell-based
Method in brief: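 HaCaT keratinocytes (mycoplasma-negative) exposed to compounds for 48 h, then MTT added (5 mg/mL stock in PBS) for 2 h at 37 °C. Formazan dissolved in DMSO and read at 570 nm, with 630 nm background. Inhibition = (1 − test/control) × 100, from test means (N = 3) against controls (N = 6-8). IC50 by nonlinear regression.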

HaCaT [2] = experiment: (§1) Induction of superoxide generation in human HaCaT cells assessed as 2-OH-E+ oxidized product formation by measuring mean fluorescence intensity at 5 umol/L after 18 hrs by flow cytometry (reference value: 367.5 +/- 80.1); type: functional
Method in brief: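 HaCaT keratinocytes grown in DMEM with 10% FBS and penicillin/streptomycin for 24 h at 37 °C, then exposed to test compound (5 µM, 0.1% DMSO final) for 18 h. DHE was added and loaded for 30 min, with shaking for the first 5 min, in the dark. Cells were trypsinized and read by flow cytometry (488 nm excitation, FL2 550–600 nm), 10 000 live cells, dead cells gated out. Read-out is MFI versus DMSO control; triplicate.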

[3] = target: T1, NADPH--cytochrome P450 reductase (Homo sapiens, UniProt P16435); experiment: Induction of recombinant human CPR-mediated superoxide generation assessed as one-electron reduction of compound by measuring SOD-inhibitable reduction of succinoylated cytochrome c per 2 mU enzyme at […] by spectrophotometric analysis (reference value: 0.2 +/- 0.1 micromol/L/min)
T1 sequence (P16435 whole entry): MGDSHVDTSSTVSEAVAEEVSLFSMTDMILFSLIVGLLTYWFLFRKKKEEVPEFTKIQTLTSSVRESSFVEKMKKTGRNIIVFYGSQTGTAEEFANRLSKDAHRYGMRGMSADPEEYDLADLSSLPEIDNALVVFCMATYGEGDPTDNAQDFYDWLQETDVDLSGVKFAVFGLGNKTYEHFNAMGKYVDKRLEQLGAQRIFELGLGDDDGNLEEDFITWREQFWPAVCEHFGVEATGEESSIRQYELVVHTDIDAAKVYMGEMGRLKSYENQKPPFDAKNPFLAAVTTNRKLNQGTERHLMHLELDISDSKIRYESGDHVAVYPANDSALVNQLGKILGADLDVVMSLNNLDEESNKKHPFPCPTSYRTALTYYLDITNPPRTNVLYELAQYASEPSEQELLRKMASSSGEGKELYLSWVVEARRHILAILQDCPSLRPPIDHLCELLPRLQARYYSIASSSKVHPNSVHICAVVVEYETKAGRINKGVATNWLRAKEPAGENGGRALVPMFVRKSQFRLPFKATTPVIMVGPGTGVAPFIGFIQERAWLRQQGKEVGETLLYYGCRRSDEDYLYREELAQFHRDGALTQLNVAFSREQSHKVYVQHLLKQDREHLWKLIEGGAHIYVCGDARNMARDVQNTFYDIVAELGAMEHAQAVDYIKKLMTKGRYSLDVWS

HaCaT [4] = experiment: Induction of apoptosis in human HaCaT cells at 5 umol/L preincubated with 5 umol/L NQO-1 inhibitor dicoumarol for 25 mins followed by compound treatment measured after 18 hrs by 7-AAD staining based flow cytometry (reference value: 4.3 +/- 2.6%); type: functional; set-up: scale not given: the % may be the effect or the level left
HaCaT [5] = experiment: Induction of apoptosis in human HaCaT cells at 5 umol/L after 18 hrs by 7-AAD staining based flow cytometry (reference value: 3 +/- 1%); type: functional
HaCaT [6] = experiment: Induction of superoxide generation in human HaCaT cells assessed as 2-OH-E+ oxidized product formation by measuring mean fluorescence intensity at 50 umol/L after 30 mins by flow cytometry (reference value: 7.1 +/- 5.2); type: functional
HaCaT [7] = experiment: as §1, with “umol/L preincubated with 5 umol/L NQO-1 inhibitor dicoumarol for 25 mins followed by compound treatment measured” for “umol/L”, “407.59” for “367.5”, “68.7)” for “80.1)”; type: functional
Method in brief: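 HaCaT cells were cultured as for the chronic assay and preincubated 25 min with dicoumarol (5 µmol/L) before test compound was added. DHE was loaded for 30 min in the dark, then cells were trypsinized. 2-OH-E+ fluorescence was read by flow cytometry in FL2 (550–600 nm) on 10 000 live cells, dead cells gated out, as MFI against DMSO control. Triplicate.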

[8] = target: NAD(P)H dehydrogenase [quinone] 1 (Homo sapiens) (UniProt P15559); experiment: Induction of recombinant human NQO-1-mediated superoxide generation assessed as two-electron reduction of compound by measuring SOD-inhibitable reduction of cytochrome c per unit enzyme at […] by spectrophotometric analysis (reference value: 0.2 +/- 0.1 micromol/L/min)
Chain of NAD(P)H dehydrogenase [quinone] 1 (Homo sapiens) (P15559 whole entry): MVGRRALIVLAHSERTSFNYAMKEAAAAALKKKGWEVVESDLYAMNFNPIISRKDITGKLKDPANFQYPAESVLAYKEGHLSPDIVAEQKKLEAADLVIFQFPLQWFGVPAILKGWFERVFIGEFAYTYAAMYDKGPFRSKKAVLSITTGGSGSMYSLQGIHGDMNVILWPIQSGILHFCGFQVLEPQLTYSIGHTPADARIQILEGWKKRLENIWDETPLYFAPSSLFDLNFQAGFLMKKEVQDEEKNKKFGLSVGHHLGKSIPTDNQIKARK

## CCc1nnc(-c2cc3c(s2)C(=O)c2ccccc2C3=O)s1
HaCaT [1]
  IC50: > 15 µM

## O=C1c2ccccc2C(=O)c2sc(/C=N/Nc3ccccc3)cc21
HaCaT [1]
  IC50: > 30 µM

## CCc1noc(-c2ccc(C(C)=O)cc2)n1
HaCaT [1]
  IC50: > 30 µM

## CC(=O)/C=C/c1cc2c(s1)C(=O)c1ccccc1C2=O
HaCaT [1]
  IC50: > 30 µM

## CCc1noc(C=C2c3ccccc3C(=O)c3ccccc32)n1
HaCaT [1]
  IC50: 6.5 µM

## CCc1noc(-c2cc3c(s2)C(=O)C=CC3=O)n1
HaCaT [1]
  IC50: 11 µM

## CCc1noc(-c2cc(C(C)=O)cs2)n1
HaCaT [1]
  IC50: > 30 µM

## CCc1nc(-c2cc3c(s2)C(=O)c2ccccc2C3=O)no1
HaCaT [1]
  IC50: 0.58 µM

## CCC(=O)Nc1cc2c(s1)C(=O)c1ccccc1C2=O
HaCaT [1]
  IC50: 9.6 µM

## CCc1noc(-c2ccc3c(c2)C(=O)C=CC3=O)n1
HaCaT [1]
  IC50: 14 µM

## CC(=O)c1cc2c(s1)C(=O)c1ccccc1C2=O
HaCaT [2]
  Flu intensity: 500
[3]
  Activity: 1.2 µmol/L/min
HaCaT [4]
  Activity: 3.7%
HaCaT [5]
  Activity: 4.2%
HaCaT [6]
  Flu intensity: 19.2
HaCaT [7]
  Flu intensity: 434.5
[8]
  Activity: 0.8 µmol/L/min

## CN/N=C/c1cc2c(s1)C(=O)c1ccccc1C2=O
HaCaT [1]
  IC50: > 30 µM

## N#Cc1cc2c(s1)C(=O)c1ccccc1C2=O
HaCaT [1]
  IC50: 0.46 µM

## COc1ccc(C(=O)Nc2cc3c(s2)C(=O)c2ccccc2C3=O)cc1
HaCaT [1]
  IC50: 1.1 µM

## CCc1noc(-c2ccccc2)n1
HaCaT [1]
  IC50: > 30 µM

## CCc1noc(-c2ccc(C(=O)c3ccccc3)s2)n1
HaCaT [1]
  IC50: > 30 µM

## CCc1noc(-c2ccc3c(=O)c4ccccc4oc3c2)n1
HaCaT [1]
  IC50: > 30 µM

## CCc1noc(-c2cc3c(OC)c4ccccc4cc3s2)n1
HaCaT [1]
  IC50: > 30 µM

## Cc1cc2c(s1)C(=O)c1ccccc1C2=O
HaCaT [2]
  Flu intensity: 517
[3]
  Activity: 1.1 µmol/L/min
HaCaT [4]
  Activity: 4.3%
HaCaT [5]
  Activity: 4.3%
HaCaT [6]
  Flu intensity: 11.5
HaCaT [7]
  Flu intensity: 633.5
[8]
  Activity: 0.3 µmol/L/min
HaCaT [1]
  IC50: 5.2 µM

## CCc1noc(-c2ccc3c(c2)C(=O)c2ccccc2C3=O)n1
HaCaT [1]
  IC50: > 30 µM

## CCc1noc(-c2cc3c(s2)C(=O)c2ccccc2C3=O)n1
HaCaT [2]
  Flu intensity: 930.1
[3]
  Activity: 0.9 µmol/L/min
HaCaT [4]
  Activity: 6.9%
HaCaT [5]
  Activity: 39.3%
HaCaT [6]
  Flu intensity: 25.2
HaCaT [7]
  Flu intensity: 558.7
[8]
  Activity: 0.5 µmol/L/min
HaCaT [1]
  IC50: 0.36 µM

## O=C1c2ccccc2C(=O)c2sc([N+](=O)[O-])cc21
HaCaT [2]
  Flu intensity: 973.8
[3]
  Activity: 2 µmol/L/min
HaCaT [4]
  Activity: 3.4%
HaCaT [5]
  Activity: 5.6%
HaCaT [6]
  Flu intensity: 138
HaCaT [7]
  Flu intensity: 1022
[8]
  Activity: 4.6 µmol/L/min
HaCaT [1]
  IC50: 1.8 µM

## CC1=CC(=O)c2ccccc2C1=O [MENADIONE]
HaCaT [2]
  Flu intensity: 431.9
[3]
  Activity: 2.1 µmol/L/min
HaCaT [4]
  Activity: 3.1%
HaCaT [5]
  Activity: 4.8%
HaCaT [6]
  Flu intensity: 44
HaCaT [7]
  Flu intensity: 457.2
[8]
  Activity: 1 µmol/L/min

## CCc1nc(-c2ccc3c(c2)C(=O)c2ccccc2C3=O)no1
HaCaT [1]
  IC50: > 30 µM

## CCc1noc(-c2ccc3ccccc3c2)n1
HaCaT [1]
  IC50: > 30 µM

## Cc1nnc(-c2cc3c(s2)C(=O)c2ccccc2C3=O)o1
HaCaT [1]
  IC50: 0.08 µM

## CCc1noc(C2=CC(=O)c3ccccc3C2=O)n1
HaCaT [1]
  IC50: > 30 µM

## O=C1c2ccccc2C(=O)c2sc(-c3nnn[nH]3)cc21
HaCaT [1]
  IC50: > 30 µM

## O=C(Nc1cc2c(s1)C(=O)c1ccccc1C2=O)c1ccccc1
HaCaT [1]
  IC50: 2.3 µM

## O=C1c2ccccc2C(=O)c2c([N+](=O)[O-])csc21
HaCaT [1]
  IC50: 1.1 µM

## CCc1noc(-c2ccc3sc4ccccc4c(=O)c3c2)n1
HaCaT [1]
  IC50: > 30 µM

## CCc1noc(-c2cc3cc4ccccc4cc3s2)n1
HaCaT [1]
  IC50: > 30 µM

## CCc1noc(-c2cc3c(OC)ccc(OC)c3s2)n1
HaCaT [1]
  IC50: > 30 µM

## CCc1nnc(-c2cc3c(s2)C(=O)c2ccccc2C3=O)o1
HaCaT [1]
  IC50: 0.15 µM

## CCCC(=O)Nc1cc2c(s1)C(=O)c1ccccc1C2=O
HaCaT [1]
  IC50: 5.7 µM

## COC(=O)c1cc2c(s1)C(=O)c1ccccc1C2=O
HaCaT [1]
  IC50: 0.71 µM

## Nc1cc2c(s1)C(=O)c1ccccc1C2=O
HaCaT [2]
  Flu intensity: 518
[3]
  Activity: 1.1 µmol/L/min
HaCaT [4]
  Activity: 3.2%
HaCaT [5]
  Activity: 5.6%
HaCaT [6]
  Flu intensity: 76.7
HaCaT [7]
  Flu intensity: 502.3
[8]
  Activity: 0.8 µmol/L/min
HaCaT [1]
  IC50: > 30 µM

## CCc1noc(-c2cc3c(s2)Cc2ccccc2C3=O)n1
HaCaT [1]
  IC50: 7.3 µM

## O=C1c2ccccc2C(=O)c2sccc21 [THIOPHENONAPHTHOQUINONE]
HaCaT [2]
  Flu intensity: 552.7
[3]
  Activity: 1.2 µmol/L/min
HaCaT [4]
  Activity: 7.4%
HaCaT [5]
  Activity: 4%
HaCaT [6]
  Flu intensity: 10.5
HaCaT [7]
  Flu intensity: 583.3
[8]
  Activity: 1.2 µmol/L/min

## O=C(/C=C/c1cc2c(s1)C(=O)c1ccccc1C2=O)c1ccccc1
HaCaT [1]
  IC50: > 30 µM

## CCCCc1nnc(-c2cc3c(s2)C(=O)c2ccccc2C3=O)o1
HaCaT [1]
  IC50: 1.9 µM

## O=C1c2ccccc2C(=O)c2sc(-c3nnc(-c4ccccc4)o3)cc21
HaCaT [1]
  IC50: > 30 µM

## O=C(O)c1cc2c(s1)C(=O)c1ccccc1C2=O
HaCaT [1]
  IC50: > 30 µM

## CCc1noc(-c2cc3ccccc3s2)n1
HaCaT [1]
  IC50: > 30 µM

## O=Cc1cc2c(s1)C(=O)c1ccccc1C2=O
HaCaT [1]
  IC50: 1.2 µM

## O=C1c2ccccc2C(=O)c2sc(-c3nncs3)cc21
HaCaT [1]
  IC50: 0.3 µM

## CCc1noc(-c2cc3oc4ccccc4c(=O)c3s2)n1
HaCaT [1]
  IC50: > 30 µM

## Cc1nnc(-c2cc3c(s2)C(=O)c2ccccc2C3=O)s1
HaCaT [1]
  IC50: 3.7 µM

## CCc1noc(-c2cc3c(OC)c4ccccc4c(OC)c3s2)n1
HaCaT [1]
  IC50: 6.7 µM

## CCc1noc(-c2cccs2)n1
HaCaT [1]
  IC50: > 30 µM

## O=C1c2ccccc2C(=O)c2sc(-c3nnco3)cc21
HaCaT [1]
  IC50: 0.22 µM

## NNC(=O)c1cc2c(s1)C(=O)c1ccccc1C2=O
HaCaT [1]
  IC50: 1.7 µM

## CC(C)C(=O)Nc1cc2c(s1)C(=O)c1ccccc1C2=O
HaCaT [1]
  IC50: 3.3 µM
